Source: PubChem
MEKK2 WT-MEK5: raises or lowers MEK5 binding to wildtype human MEKK2 PB1 domain; Q9Y2U5; bead flow cytometry, Alexa488-MEK5 binding to MEKK2 WT; actives lie on both sides; binding response (% of control), % at 10 µM; 290,000 tested, 1.1% active; AID 1531; in the data active = binding response below about 67% or above about 130%; inconclusive = no clear call, values can overlap the other calls; inactive = in between
UBC13 polyUb: human UBC13 polyubiquitination inhibition; P61088; UBC13 polyubiquitin chain formation, TR-FRET; inhibition, % at 20 µM; 330,000 tested, 0.47% active; in the data active = inhibition above about 45%, passing the limit was not always enough; inconclusive = no clear call, values can overlap the other calls
MEKK2mut PB1 HTS: signal of MEK5 binding to mutant human MEKK2 PB1 domain. bead flow cytometry, Alexa488-MEK5 binding to MEKK2 mutant. 290,000 tested, 0.35% active. percent response, % at 10 µM; in the data active = percent response above about 24%, passing the limit was not always enough
MEKK3 PB1 HTS: MEKK3-MEK5 PB1 interaction, increase or decrease | Q99759 | bead-based flow cytometry, Alexa488-MEK5 binding to MEKK3; actives lie on both sides; 0 = blocked by unlabeled MEK5, 100 = vehicle | binding response (% of control), % at 10 µM | AID 1529 | 290,000 tested, 1.4% active;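 active = binding response more than 3 SD above or below the average of its plate-row segment, actives on both sides; inconclusive = wells at one plate position flagged as instrument error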;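 also: Alexa488 bead fluorescence after subtracting the streptavidin-only scavenger bead signal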
Apaf1 inhib: inhibitors of human Apaf-1 apoptosome; reconstituted apoptosome caspase-3 activity, DEVD-Rh110 fluorescence; inhibition, % at 20 µM; 330,000 tested, 0.71% active; AID 489030; active = inhibition of at least 40% at 20 µM;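 also: plate controls were DMSO wells for no effect and DEVD-CHO caspase inhibitor wells for full effect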
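Assay system: Apoptosome proteins | Medium: pH 7.5 Hepes buffer with CHAPS, BSA, DTT | Also added: Cytochrome c and DEVD-Rh110 substrate | Times: 30 min plus 50 min, RT | Detection: Rhodamine 110 fluorescence at Ex 480/Em 540 nm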
PREPL inhibitor: inhibitors of human prolyl oligopeptidase-like enzyme PREPL; inhibition, % at 5.96 µM; Q4J6C6; 320,000 tested, 0.68% active; recombinant PREPL, fluorescence polarization activity-based probe; AID 2751; in the data active = inhibition above about 43%;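 also: 0% = enzyme with DMSO and 100% = wells lacking enzyme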
Target sequence (Q4J6C6 whole entry, looked up): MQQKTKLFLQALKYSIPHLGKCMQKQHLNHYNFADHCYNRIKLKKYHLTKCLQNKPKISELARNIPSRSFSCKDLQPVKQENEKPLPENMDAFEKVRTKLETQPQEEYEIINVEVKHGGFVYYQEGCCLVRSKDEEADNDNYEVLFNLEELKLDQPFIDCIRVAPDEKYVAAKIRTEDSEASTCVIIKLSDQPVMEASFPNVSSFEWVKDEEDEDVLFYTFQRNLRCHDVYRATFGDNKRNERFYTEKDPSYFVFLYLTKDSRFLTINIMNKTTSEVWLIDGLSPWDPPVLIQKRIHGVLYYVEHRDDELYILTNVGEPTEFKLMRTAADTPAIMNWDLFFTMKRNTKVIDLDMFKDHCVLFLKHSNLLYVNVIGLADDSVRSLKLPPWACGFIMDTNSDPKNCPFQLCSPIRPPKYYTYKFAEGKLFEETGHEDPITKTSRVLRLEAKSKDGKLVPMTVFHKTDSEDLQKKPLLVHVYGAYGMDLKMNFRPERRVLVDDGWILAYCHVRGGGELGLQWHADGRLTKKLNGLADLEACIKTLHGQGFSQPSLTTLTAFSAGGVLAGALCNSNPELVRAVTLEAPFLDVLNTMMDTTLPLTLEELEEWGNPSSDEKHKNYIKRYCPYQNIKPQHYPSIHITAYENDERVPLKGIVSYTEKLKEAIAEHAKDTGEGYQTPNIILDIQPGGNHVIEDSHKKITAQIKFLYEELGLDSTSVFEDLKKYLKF
Casp3 counter: inhibits human caspase-3 in UBC13 counter-screen. shares compounds with UBC13 polyUb. inhibition, % at 20 µM. Recombinant caspase-3, Caspase-Glo 3/7 luminescence, 60 min. AID 488856. 1,400 tested, 4% active;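 active = mean inhibition across replicates above about 26%, limit read from the data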;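 also: plate controls were DMSO with caspase-3 for no effect and DMSO wells lacking enzyme for full effect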
UBC13 confirm: human UBC13 polyubiquitin inhibition, confirmed; shares compounds with UBC13 polyUb; AID 488859; UBC13 polyubiquitination, TR-FRET, biochemical; 1,400 tested, 68% active; inhibition, % at 10 µM; in the data active = inhibition above about 45%; inconclusive = no clear call, values can overlap the other calls
The depositor's hits bear a star. In the library only some 3.1% were active in any assay of this set; here they are far more common.

How did COc1ccc(-n2nc3c(c2NC(=O)c2ccc(Br)o2)CS(=O)(=O)C3)cc1 do in these assays?
MEKK2 WT-MEK5: 101; UBC13 polyUb: -13; MEKK2mut PB1 HTS: 1; MEKK3 PB1 HTS: 100; Apaf1 inhib: 19; PREPL inhibitor: -1

How did COc1ccc(Cc2nnc(NS(=O)(=O)c3ccc([N+](=O)[O-])cc3)s2)cc1 do in these assays?
MEKK2 WT-MEK5: 98; UBC13 polyUb: -4; MEKK2mut PB1 HTS: -1; MEKK3 PB1 HTS: 102; Apaf1 inhib: 3; PREPL inhibitor: 4

Results for O=C(NCC1CCN(Cc2ccc(Cl)cc2)CC1)C1CCCN(c2ncnc3c2nc2n3CCCCC2)C1 (centres undefined) ?
MEKK2 WT-MEK5: 132; UBC13 polyUb: 78*; MEKK2mut PB1 HTS: 25*; MEKK3 PB1 HTS: 107; Apaf1 inhib: 5; PREPL inhibitor: 24; Casp3 counter: -1; UBC13 confirm: 101*

What do the screens show for `O=C(Cc1cccc([N+](=O)[O-])c1)Nc1ccc(C(=O)N2CCCCC2)cc1`?
UBC13 polyUb: 16; Apaf1 inhib: 2; PREPL inhibitor: 20

Results for COC(=O)c1ccc(CNC(=O)COC(=O)c2cc(Cl)ccc2O)cc1 ?
UBC13 polyUb: 52*; Apaf1 inhib: -8; PREPL inhibitor: -7; Casp3 counter: -5; UBC13 confirm: 44

What do the screens show for `COc1ccc(CNC(=O)COC(=O)[C@H](Cc2ccccc2)NC(=O)c2cccs2)cc1`?
UBC13 polyUb: 1; Apaf1 inhib: 3; PREPL inhibitor: -6

What do the screens show for `Cc1cccc(OCCCC(=O)NNC(=O)c2ccccn2)c1`?
UBC13 polyUb: 75*; Apaf1 inhib: -8; PREPL inhibitor: 20; Casp3 counter: -3; UBC13 confirm: 16

What do the screens show for `Cc1ccc(/C=N/Nc2cc(C)nc(N3CCOCC3)n2)cc1`?
MEKK2 WT-MEK5: 102; UBC13 polyUb: -14; MEKK2mut PB1 HTS: -1; MEKK3 PB1 HTS: 101; Apaf1 inhib: 5; PREPL inhibitor: 13

How did O=C(NCC1CCN(Cc2cccc(Cl)c2)CC1)C1CCCN(c2ncnc3c2nc2n3CCCCC2)C1 (centres undefined) do in these assays?
MEKK2 WT-MEK5: 100; UBC13 polyUb: 93*; MEKK2mut PB1 HTS: -4; MEKK3 PB1 HTS: 93; Apaf1 inhib: 12; PREPL inhibitor: 26; Casp3 counter: -3; UBC13 confirm: 107*

How did COc1ccc(C(=O)COc2ncnc3cc(Cl)ccc23)cc1 do in these assays?
MEKK2 WT-MEK5: 95; UBC13 polyUb: 6; MEKK2mut PB1 HTS: -21; MEKK3 PB1 HTS: 91; Apaf1 inhib: -6; PREPL inhibitor: 8

What do the screens show for `O=[N+]([O-])c1c(-c2cn[nH]c2)n[nH]c1-c1cn[nH]c1`?
MEKK2 WT-MEK5: 100; UBC13 polyUb: 56*; MEKK2mut PB1 HTS: 3; MEKK3 PB1 HTS: 107; Apaf1 inhib: -11; PREPL inhibitor: 1; Casp3 counter: 4; UBC13 confirm: 53*

How did CCNC(=S)NNC(=O)c1ccccn1 do in these assays?
MEKK2 WT-MEK5: 106; UBC13 polyUb: 90*; MEKK2mut PB1 HTS: 3; MEKK3 PB1 HTS: 110; Apaf1 inhib: -3; PREPL inhibitor: 12; Casp3 counter: -1; UBC13 confirm: 87*

Results for CCN1CCN(C(=O)c2cn(CCOC)c(=O)c3c2c2ccccc2n3C)CC1 ?
MEKK2 WT-MEK5: 86; UBC13 polyUb: 7; MEKK2mut PB1 HTS: -9; MEKK3 PB1 HTS: 78; Apaf1 inhib: -9; PREPL inhibitor: -4

How did CCNC(=S)N=Nc1c(O)[nH]c2ccc([N+](=O)[O-])cc12 do in these assays?
MEKK2 WT-MEK5: 98; UBC13 polyUb: 45*; MEKK2mut PB1 HTS: -2; MEKK3 PB1 HTS: 100; Apaf1 inhib: -10; PREPL inhibitor: 15; Casp3 counter: 1; UBC13 confirm: 60*

What do the screens show for `C/C(=N\NC(=O)CSCc1ccc([N+](=O)[O-])cc1)c1cccc(Br)c1`?
MEKK2 WT-MEK5: 90; UBC13 polyUb: 47*; MEKK2mut PB1 HTS: -2; MEKK3 PB1 HTS: 92; Apaf1 inhib: 15; PREPL inhibitor: -12; Casp3 counter: -2; UBC13 confirm: 34
